This note sets out measurements from ChEMBL document CHEMBL1147851, “Novel class of arylpiperazines containing N-acylated amino acids: their synthesis, 5-HT1A, 5-HT2A receptor affinity, and in vivo pharmacological evaluation” (Bioorg Med Chem, 2007).

The source made the active and inactive calls. The calls are words filed in the database; no cut-off is given here.

A word on the Ki: it is a dissociation constant, usually derived from enzyme kinetics or from competition with a known ligand.

Assay [1] addresses 5-hydroxytryptamine receptor 2A (Rattus norvegicus, UniProt P14842). Nature of the assay: Displacement of [3H]ketanserin from serotonin 5HT2A receptor in rat brain cortex. In kind it is tissue-based. In short, it runs like this:
(§1)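 Full competition binding with 8–10 drug concentrations (10^-10–10^-3 M), each in triplicate. Ki was derived from at least three experiments.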
For orientation: Loss of bound radioactivity is the signal in a displacement assay; it reports binding, not function.

The species entered for assay [2] is Mus musculus. The experiment in a line: Decrease in body temperature in Albino Swiss mouse.
Assay [3] addresses T1, 5-hydroxytryptamine receptor 1A (Rattus norvegicus, UniProt P19327).
T1 sequence (P19327 whole entry): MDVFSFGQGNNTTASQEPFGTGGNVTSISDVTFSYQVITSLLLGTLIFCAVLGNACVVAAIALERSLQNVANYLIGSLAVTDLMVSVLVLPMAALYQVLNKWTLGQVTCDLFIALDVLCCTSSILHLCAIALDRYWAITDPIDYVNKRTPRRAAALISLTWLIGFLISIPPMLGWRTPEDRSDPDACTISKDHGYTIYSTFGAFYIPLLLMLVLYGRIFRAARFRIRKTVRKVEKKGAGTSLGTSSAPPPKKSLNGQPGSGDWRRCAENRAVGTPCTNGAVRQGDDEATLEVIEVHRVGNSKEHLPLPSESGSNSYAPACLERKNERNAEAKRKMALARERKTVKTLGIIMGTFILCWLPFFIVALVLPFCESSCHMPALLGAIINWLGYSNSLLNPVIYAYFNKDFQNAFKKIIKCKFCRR
Nature of the assay: Displacement of [3H]8-OH-DPAT from serotonin 5HT1A receptor in rat brain hippocampus. Type of assay: tissue-based. In short, it runs like this:
as §1

Assay [4] concerns the target D(2) dopamine receptor (Rattus norvegicus, UniProt P61169). The experiment in a line: Displacement of [3H]spiperone from dopaminergic D2 receptor in rat striatal membrane. In kind it is cell membranes, Striatum. An outline of the steps:
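Rat striatal membranes incubated with [3H]spiperone, with 50 nM ketanserin added to block 5-HT2A sites. Nonspecific binding was defined with 5 μM (±)-butaclamol. Incubation 30 min at 37 °C, stopped by vacuum filtration, washed with 50 mM potassium phosphate pH 7.4, counted by liquid scintillation. Estimated Ki (Cheng–Prusoff) came from two concentrations (0.1, 1 μM) in triplicate, three experiments.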

Assay [5] concerns Mus musculus. Nature of the assay: Antidepressant-like activity in Swiss Albino mouse at 10 mg/kg by forced swimming test. In kind it is functional. An outline of the steps: (§2)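 Porsolt forced swim in male Albino Swiss mice, agents given ip (1% Tween 80 suspension) 30 min beforehand. Mice were placed in a cylinder 10 cm wide holding 6 cm of water at 23–25 °C for 6 min. Floating immobility was timed over the last 4 min. n = 9-10 per group; ANOVA with Dunnett's test.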

For assay [6], the species on record is Mus musculus. Nature of the assay: Reduction in spontaneous locomotor activity in Swiss Albino mouse. In kind it is functional, organism-based. In short, it runs like this: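 Male Albino Swiss mice dosed ip were placed singly in photoresistor actometers (24 cm diameter, two light beams). Beam crossings were counted over the first 6 min and over a 30-min session. ANOVA with Dunnett's test.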

For assay [7], the system named is Mus musculus. Nature of the assay: Antidepressant-like activity in Swiss Albino mouse at 20 mg/kg by forced swimming test. Type of assay: functional. In short, it runs like this: as §2
Assay [8] concerns Mus musculus. The experiment in a line: Anxiolytic-like activity in Swiss Albino mouse at 20 mg/kg by four plate test. In kind it is functional. An outline of the steps: (§3)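 Four-plate test in male Albino Swiss mice, dosed ip 30 or 60 min before testing. After 15 s of exploration, each plate-to-plate crossing triggered a 0.5 s, 120 V floor shock, with no new shock for the next 3 s. Punished crossings were counted over 60 s. n = 10 per group; ANOVA with Dunnett's test.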

The subject of assay [9] is Mus musculus. Nature of the assay: Antidepressant-like activity in Swiss Albino mouse at 5 mg/kg by forced swimming test. Type of assay: functional. An outline of the steps: as §2
Assay [10] relates to Mus musculus. Nature of the assay: Anxiolytic-like activity in Swiss Albino mouse at 5 mg/kg by four plate test. Type of assay: functional. In short, it runs like this:
as §3

Assay [11] addresses T2, 5-hydroxytryptamine receptor 1A (Mus musculus) (UniProt Q64264).
T2 sequence (whole entry): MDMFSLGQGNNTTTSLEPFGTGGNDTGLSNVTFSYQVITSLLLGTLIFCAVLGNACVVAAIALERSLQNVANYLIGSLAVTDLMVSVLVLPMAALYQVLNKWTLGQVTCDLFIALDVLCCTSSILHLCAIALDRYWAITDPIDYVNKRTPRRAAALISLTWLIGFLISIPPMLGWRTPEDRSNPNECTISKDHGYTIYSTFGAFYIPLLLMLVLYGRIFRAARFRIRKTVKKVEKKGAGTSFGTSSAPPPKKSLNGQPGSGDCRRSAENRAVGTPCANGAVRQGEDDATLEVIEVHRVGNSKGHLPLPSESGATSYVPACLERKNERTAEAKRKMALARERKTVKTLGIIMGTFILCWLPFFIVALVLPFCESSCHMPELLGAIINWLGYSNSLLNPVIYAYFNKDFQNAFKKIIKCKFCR
Nature of the assay: Activity at 5HT1A receptor in Swiss Albino mouse assessed as decrease in 8-OH-DPAT induced body temperature. The conditions noted are these: filed as agonist. In kind it is functional. In short, it runs like this: (§4)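 Male Albino Swiss mice. 8-OH-DPAT 5 mg/kg sc induced hypothermia. Test agents were suspended in 1% aqueous Tween 80 and given ip 45 min before 8-OH-DPAT. Rectal temperature was taken 15, 30, 45 and 60 min after 8-OH-DPAT and expressed as change (Δt) from basal temperature. Six to ten animals per dose.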

Assay [12] has as its system Mus musculus. The experiment in a line: Anxiolytic-like activity in Swiss Albino mouse at 10 mg/kg by four plate test. Type of assay: functional. An outline of the steps: as §3
The species named for assay [13] is Mus musculus. Nature of the assay: Effect on body temperature in Swiss Albino mouse. In kind it is functional, organism-based. In short, it runs like this: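 Male Albino Swiss mice received the agent alone ip as a suspension in 1% aqueous Tween 80. Rectal body temperature was read at 30, 60, 90 and 120 min after dosing and expressed as Δt from the basal value taken at the start. Six to ten animals per dose.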

The subject of assay [14] is Mus musculus. The experiment in a line: Antidepressant-like activity in C57BL/6J mouse at 5 mg/kg by tail suspension test. Type of assay: functional.
In assay [15] the test system is Mus musculus. Nature of the assay: Antidepressant-like activity in Swiss Albino mouse at 2.5 mg/kg by forced swimming test. Type of assay: functional. An outline of the steps: as §2
Assay [16] has as its system Mus musculus. The experiment in a line: Antidepressant-like activity in C57BL/6J mouse at 10 mg/kg by tail suspension test. In kind it is functional. In short, it runs like this:
(§5)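 Tail suspension in male C57BL/6J mice (22–23 g), dosed ip in 1% Tween 80 suspension 30 min before the test. Each mouse hung by adhesive tape about 1 cm from the tail tip, 75 cm above the floor. Total immobility, meaning no limb or body movement except breathing, was scored manually over 6 min. n = 9-10 per group; one-way ANOVA then Dunnett's test.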

Assay [17] relates to Mus musculus. The experiment in a line: Antidepressant-like activity in C57BL/6J mouse at 20 mg/kg by tail suspension test. In kind it is functional. An outline of the steps:
as §5

Assay [18] concerns Mus musculus. The experiment in a line: Anxiolytic-like activity in Swiss Albino mouse at 2.5 mg/kg by four plate test. Type of assay: functional. An outline of the steps: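 Male Albino Swiss mice (24–28 g), each used once, 10 per dose group. Dosing ip at 10 mL/kg, 30 or 60 min before testing depending on agent; tested compounds given as suspensions in 1% aqueous Tween 80. Four-metal-plate floor; 15 s exploration, then each plate-to-plate crossing shocked (120 V, 0.5 s), no new shock for 3 s if still running. Punished crossings counted over 60 s; one-way ANOVA, Dunnett's test.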

In assay [19] the target is T2, 5-hydroxytryptamine receptor 1A (Mus musculus). Nature of the assay: Antagonist activity at 5-HT1A receptor in Swiss Albino mouse assessed as decrease in 8-OH-DPAT induced body temperature. Type of assay: functional. In short, it runs like this: as §4
The species named for assay [20] is Mus musculus. The experiment in a line: Decrease in body temperature in C57BL/6J mouse. Type of assay: functional, organism-based.

Chain of 5-hydroxytryptamine receptor 2A (P14842 whole entry): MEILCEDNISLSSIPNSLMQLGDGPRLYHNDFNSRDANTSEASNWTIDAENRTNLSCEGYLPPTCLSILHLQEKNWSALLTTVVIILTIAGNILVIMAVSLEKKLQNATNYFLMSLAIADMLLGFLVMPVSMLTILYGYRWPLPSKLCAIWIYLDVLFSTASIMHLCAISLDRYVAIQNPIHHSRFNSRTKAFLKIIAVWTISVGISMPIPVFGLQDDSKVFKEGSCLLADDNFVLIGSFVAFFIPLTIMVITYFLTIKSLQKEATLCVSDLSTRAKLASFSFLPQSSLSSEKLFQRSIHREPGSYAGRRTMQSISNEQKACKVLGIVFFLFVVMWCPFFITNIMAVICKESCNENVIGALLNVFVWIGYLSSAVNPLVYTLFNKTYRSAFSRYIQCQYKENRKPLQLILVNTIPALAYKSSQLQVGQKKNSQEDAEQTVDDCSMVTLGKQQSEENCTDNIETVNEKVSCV
Chain of D(2) dopamine receptor (P61169 whole entry): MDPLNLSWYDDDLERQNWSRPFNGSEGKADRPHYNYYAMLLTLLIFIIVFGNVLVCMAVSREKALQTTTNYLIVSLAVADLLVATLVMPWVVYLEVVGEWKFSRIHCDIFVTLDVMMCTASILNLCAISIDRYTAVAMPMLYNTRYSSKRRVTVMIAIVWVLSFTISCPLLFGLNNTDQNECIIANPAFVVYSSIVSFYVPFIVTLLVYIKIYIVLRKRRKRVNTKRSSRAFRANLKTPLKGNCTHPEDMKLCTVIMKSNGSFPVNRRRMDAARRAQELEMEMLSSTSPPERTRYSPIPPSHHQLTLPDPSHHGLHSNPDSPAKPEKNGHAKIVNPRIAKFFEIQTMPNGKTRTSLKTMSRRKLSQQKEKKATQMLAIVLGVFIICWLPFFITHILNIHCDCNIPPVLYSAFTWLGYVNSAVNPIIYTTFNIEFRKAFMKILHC

For `COc1ccccc1N1CCN(CCCCN2C(=O)C[C@H](NC(=O)CC3CC4CCC3C4)C2=O)CC1` (stereo not given in full), the Ki in assay [1] came out at 47 nM; in assay [3] it was 9 nM; in [4] it was 880 nM. Besides, the result in [2] was Active.
Consider `COc1ccccc1N1CCN(CCCCN2C(=O)C[C@H](NC(=O)C3CCCC3)C2=O)CC1`, for which the inhibitory constant (Ki) in [1] came out at 480 nM; in assay [3], 23 nM; in assay [4], 905 nM. The Activity is 123.3 s in assay [5]; 103 s in assay [7]; 6 in [8]; 133.4 s in assay [9]; 3.4 in [10]; “Agonist” in assay [11]. Besides, the Activity in [12] was found to be 5.2. For the same compound, the result in assay [6] was Active.
With `O=C(N[C@H]1CC(=O)N(CCCCN2CCN(c3cccc(Cl)c3)CC2)C1=O)C1CCCCC1`, the results for the Ki in assay [1], in assay [3] and in [4] were 6.51 nM, 26 nM and 2130 nM, respectively. For the same compound, the outcome in assay [13] was inactive.
Regarding `COc1ccccc1N1CCN(CCCCN2C(=O)C[C@H](NC(=O)C3CCCCC3)C2=O)CC1`, the results for the inhibitory constant (Ki) in [1], in [3] and in assay [4] were 183 nM, 19 nM and 2080 nM, respectively. Besides, the Activity is given as 147.9 s in assay [14]; 131.6 s in [15]; 102 s in [5]; 129.1 s in assay [16]; 116.1 s in assay [17]; 4.7 in assay [18]. Further, the Activity is 128.1 s in assay [7]; 7.5 in [8]; 110 s in [9]; 6.6 in assay [10]; “Agonist” in [11]; 7 in assay [12]. Further, the result in assay [6] was inactive.
As to `CN(C)CCCN1c2ccccc2CCc2ccccc21` [IMIPRAMINE], the Activity in assay [14] stood at 147.4 s; in [5], 149.1 s; in assay [16], 102.5 s; in [17] it was 90.2 s; in [7], 107.8 s.
`O=C1C[C@H](NC(=O)C23CC4CC(CC(C4)C2)C3)C(=O)N1CCCCN1CCN(c2cccc(Cl)c2)CC1`: the figures for the Ki in assay [1], in assay [3] and in assay [4] were 25 nM, 47 nM and 21200 nM, respectively. Moreover, the result in assay [19] was Active. The Activity in assay [8] was 5.6; in assay [10], 4.6; in assay [12], 5.1.
Turning to `O=C(CC1CC2CCC1C2)N[C@H]1CC(=O)N(CCCCN2CCN(c3cccc(Cl)c3)CC2)C1=O` (stereo not given in full), the Ki in [1] was 4.2 nM; in assay [3], 21 nM; in assay [4], 776 nM. In addition, the result in [13] was inactive.
Regarding `CN1C(=O)CN=C(c2ccccc2)c2cc(Cl)ccc21` [DIAZEPAM], the Activity in [18] worked out at 6.8; in [10], 6.7.
Consider `COc1ccccc1N1CCN(CCCCN2C(=O)C[C@H](NC(=O)C34CC5CC(CC(C5)C3)C4)C2=O)CC1`, for which the values for the Ki in assay [1], in assay [3] and in assay [4] were 173 nM, 4 nM and 1780 nM, respectively. The outcome in [2] was Active.
For the compound `COc1ccccc1N1CCN(CCCCNC(=O)[C@@H]2CCCN2C(=O)C2CCCCC2)CC1`, the Ki in assay [1] was 990 nM; in [3], 19 nM; in assay [4] it was 3590 nM. Moreover, the result in [20] was Active.
As for `O=C(N[C@H]1CC(=O)N(CCCCN2CCN(c3cccc(Cl)c3)CC2)C1=O)C1CCCC1`, the figures for the Ki in assay [1], in [3] and in assay [4] were 47 nM, 28 nM and 12400 nM, respectively. Moreover, in [2], the outcome was Active.
Take `O=C1CCC(=O)N1CCCCN1CCN(c2cccc(Cl)c2)CC1`: the results for the inhibitory constant (Ki) in assay [1], in assay [3] and in assay [4] were 121 nM, 32 nM and 7800 nM, respectively.
Regarding `COc1ccccc1N1CCN(CCCCN2C(=O)CCC2=O)CC1`, the inhibition constant Ki was determined as 1510 nM in assay [1] and 490 nM in [4].
